APOBEC3G inh: blocks human APOBEC3G single-stranded DNA deamination | Q9HC16 | recombinant A3G, ssDNA deamination FAM/TAMRA fluorescence | inhibition, % at 20 µM | actives 0.28% (n = 330,000) | AID 493012;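 active means inhibition of at least 40% at 20 µM, with no more than 30% in the related APOBEC3A deaminase screen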;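 further: plate controls were DMSO wells with A3G for no effect and wells lacking A3G enzyme for full effect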
A3A deaminase: inhibitors of human APOBEC3A DNA deaminase | P31941 | recombinant A3A, FAM/TAMRA ssDNA deamination fluorescence | inhibition, % at 20 µM | actives 0.41% (n = 330,000);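 active means at least 40% inhibition at 20 µM here, with at most 30% in a related deaminase screen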;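 further: plate controls were A3A with DMSO for no effect and wells lacking A3A enzyme for full effect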
Target sequence (P31941 whole entry, looked up): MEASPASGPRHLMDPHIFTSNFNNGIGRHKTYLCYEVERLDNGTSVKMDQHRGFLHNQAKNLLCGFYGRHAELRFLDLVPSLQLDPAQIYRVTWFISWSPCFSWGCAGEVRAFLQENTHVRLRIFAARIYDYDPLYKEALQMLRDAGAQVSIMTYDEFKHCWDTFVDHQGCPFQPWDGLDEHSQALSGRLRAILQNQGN
TbMetRS inhib: Trypanosoma brucei MetRS inhibition. purified T. brucei MetRS, ATP depletion, Kinase-Glo luminescence. inhibition, % at 11.9 µM. actives 0.4% (n = 360,000);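 active means inhibition above a per-plate cutoff of the control wells' mean inhibition plus 3 SD, cut at about 5.5% in these data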;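 further: 0% = DMSO wells median and 100% = median of wells with control inhibitor compound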
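System: purified T. brucei MetRS enzyme / Detection: Kinase-Glo luciferase luminescence reporting remaining unconsumed ATP / Medium: HEPES buffer with MgCl2, KCl, DTT, spermine, BSA, pyrophosphatase / Replication: singlicate, one well per compound / Evaluation: percent inhibition relative to median high and low control wells / Schedule: 2 h aminoacylation at 25 °C after 15 min preincubation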
pCIP destab: lowers stability of the mouse p/CIP coactivator protein. AID 1984. actives 0.01% (n = 290,000). decrease of EGFP signal, % at 10 µM. F442A p/CIP-EGFP cells, EGFP fluorescence, 16 h. Q05BA5;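 active means EGFP signal decrease of at least 30% at 10 µM or well 3 SD below plate mean, unless failing retest; inactive means the rest, including hits failing retest or dose response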
PHOSPHO1 inh: inhibitors of human PHOSPHO1 phosphatase. actives 1.1% (n = 290,000). recombinant PHOSPHO1, absorbance phosphatase assay. inhibition, % at 13.3 µM; in the data active means inhibition above about 60%
Target sequence (Q8TCT1 whole entry, looked up): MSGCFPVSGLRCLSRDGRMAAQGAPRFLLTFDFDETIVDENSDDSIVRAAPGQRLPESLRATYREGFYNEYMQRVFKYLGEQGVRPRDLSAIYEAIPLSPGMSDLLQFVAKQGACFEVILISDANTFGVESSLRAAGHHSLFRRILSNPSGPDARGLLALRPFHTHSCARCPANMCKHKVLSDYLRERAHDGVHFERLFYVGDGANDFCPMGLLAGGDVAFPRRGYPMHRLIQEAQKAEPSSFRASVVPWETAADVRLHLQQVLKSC
Starred values were filed as active, the others as inactive; nt = no result given. Most compounds without a hit are left out; they make up all but 1.8% or so of the library.

SMILES	APOBEC3G inh	A3A deaminase	TbMetRS inhib	pCIP destab	PHOSPHO1 inh
CCCN(c1ccccc1F)S(=O)(=O)c1c[nH]c(C(=O)OC)c1	-4	0	1	5	70*
Nc1nc2c(s1)CCc1c-2cnn1-c1ccccc1	54*	-3	0	-14	106*
O=C(CSc1nnc(COc2ccccc2)n1-c1ccccc1)c1ccccc1	-6	-2	0	0	76*
COc1ccc(OC)c(Nc2nc(-c3sc(NC(=O)CC(C)C)nc3C)cs2)c1	-5	-5	0	8	65*
O=C1CC(SCc2nc3ccccc3[nH]2)C(=O)N1c1ccc(F)cc1 (stereo not given)	-2	-2	2	-6	29
O=C(NCc1n[nH]c(=S)n1-c1ccc(Br)cc1)c1ccc(S(=O)(=O)N2CCOCC2)cc1	17	-4	0	-19	77*
C=CCn1c(SCCN2CCOCC2)nc2c1c(=O)[nH]c(=O)n2C	-6	-3	-1	2	33
COc1cccc(Nc2nc(-c3sc(N)nc3C)cs2)c1	5	4	1	-14	66*
O=C1C(=O)C(Cl)=C(Cl)C(Cl)=C1Cl	nt	nt	-1	nt	nt
CCOC(=O)N1CCN(C(=O)c2ccc3c(=O)n(Cc4ccc(Cl)cc4)c(=S)[nH]c3c2)CC1	-2	6	0	2	35
Cc1nc(-c2ccccc2)sc1-c1nc(-c2ccncc2)ncc1S(=O)(=O)c1ccccc1	1	0	-1	3	11
CCCn1c(SCC(=O)c2cc(C)c(C)cc2C)n[nH]c1=O	-1	0	0	-12	97*
COC(=O)Cn1c(O)c(N=NC(=O)CNC(=O)c2ccncc2)c2ccccc21	-1	1	-1	-9	64*
Cc1cc(C(F)(F)F)nn1Cc1n[nH]c(=S)n1-c1ccc(F)cc1	10	-3	0	-3	-4
O=C(CNC(=O)c1ccccc1F)Nc1ccccc1C(F)(F)F	-6	-1	-1	4	69*
CC(=O)C(Sc1ccc2nnc(-c3ccc(F)cc3)n2n1)C(C)=O	-13	-8	0	-19	89*
O=C(CSc1nnc(-c2ccc(OC(F)F)cc2)o1)NC(=O)NCc1ccco1	22	36	0	-8	74*
O=C(NCc1cnn(-c2ccc(F)cc2)c1)C1CCC(=O)N(C2CC2)C1 (stereo not given)	-5	-5	-1	-12	61*
S=c1[nH]nc(Cc2c[nH]c3ccccc23)o1	5	-5	-1	-2	61*
CSCCC(NC(=O)c1cccc(C)c1)C(=O)OCC(=O)Nc1c(C)nn(-c2ccccc2)c1C (stereo not given)	-14	-4	0	nt	nt
Cc1cc(C)c2c(c1)-c1c(ssc1=S)C(C)(C)N2C(=O)CSc1nncn1C	-1	0	-1	-7	62*
O=c1ccn(-c2cccc(C(F)(F)F)c2)nc1-c1ccn(-c2cccc(Cl)c2)n1	-4	-3	0	1	-11
CCCCSc1nnc(-c2ccccc2N)c(=O)[nH]1	-6	-2	0	-9	90*
CNS(=O)(=O)c1cc(NC(C)=O)c(C)cc1C	-2	1	-2	-22	-10
Cc1nc2cc3nc(C)sc3cc2s1	14	0	-1	-21	68*
SMILES	APOBEC3G inh	A3A deaminase	TbMetRS inhib	pCIP destab	PHOSPHO1 inh
CCC1Oc2ccccc2N(CC(=O)NC2CC2)C1=O (stereo not given)	2	5	0	2	2
NC(=O)NCc1cccc(Cl)c1	-7	-4	0	5	4
Cc1cc2c(c(=O)n1CCN(C)C)C(c1ccc(Cl)cc1)C(C#N)=C(N)O2 (stereo not given)	1	6	0	-9	-16
Cc1ccc(-n2c(Cc3ccccc3)n[nH]c2=S)cc1	34	1	0	-5	101*
O=C(c1cccc(Oc2ccc([N+](=O)[O-])cc2)c1)N1CCOCC1	-4	-1	0	4	63*
CC(=O)C1=C(O)CC(C)(C)CC1=NCc1nc2ccccc2[nH]1	-12	-1	3	2	-4
Cc1ccc(/C=C2\SC(=S)N(CC3CCCO3)C2=O)o1 (stereo not given)	18	11	0	-23	77*
CCN1C(=O)/C(=C/c2ccc(C)s2)NC1=S	-4	-3	0	-1	76*
CCCCNc1nc(=S)[nH]c2cc(OC)c(OC)cc12	-4	-4	-1	-6	53
CCc1nnc(NC(=O)c2sc3nc4cc(C)ccc4cc3c2N)s1	-8	-4	0	-2	99*
COC(=O)c1ccc(C2NC(=O)c3c(sc(C)c3C)N2)cc1 (stereo not given)	-4	-5	0	-20	-15
O=C1c2ccccc2C(=O)c2c1oc(C(F)(F)F)c2C(=O)c1ccccc1	-3	0	0	-9	106*
CCCCCC(=O)Nc1nc(C)c(-c2csc(Nc3ccccc3OCC)n2)s1	-3	1	0	5	79*
Cc1ccsc1/C=C/C1=Cc2c(sc(NC(=O)CSc3n[nH]c(N)n3)c2C#N)C(C)(C)C1	14	25	0	-15	80*
Cc1ccc(Nc2nnc(SCC(=O)c3ccc(O)cc3O)s2)cc1	-1	1	-1	1	-50
CC(Sc1nnc(COc2ccc3ccccc3c2)n1C)C(=O)O (stereo not given)	-3	-3	1	-3	76*
CNC(=S)NNC(=O)c1cccn(Cc2ccc(Cl)cc2Cl)c1=O	-5	-2	nt	-6	-61
CCOC(=O)C1=C(O)/C(=C\c2ccc(CNC(=O)C(=O)Nc3ccccc3)o2)N=C1C	13	21	-1	-20	83*
CCn1c2c(c(C)cc1=O)C(=O)CC(C)(C)C2	-5	-1	1	-7	7
COc1cc(C)ccc1OCC(=O)OCC(=O)NCC1CCCCC1	-8	-1	0	nt	nt
CCOC(=O)c1sc2nc(C3CC3)cc(-c3ccc(F)cc3)c2c1N	1	2	0	1	40
CCCCNC1=CC(=O)C(=O)c2ccccc21	2	1	3	-12	60*
CCN(CC)C(=O)Cn1cc(C(=O)C(=O)N2CCN(c3ccccc3)CC2)c2ccccc21	-5	-4	0	-4	59
CN(Cc1ccccc1)C(=O)c1ccc(NC(=O)Cc2ccc(NC(=O)C3CCCN(C(=O)C4CC4)C3)cc2)cc1 (stereo not given)	nt	nt	0	nt	nt
O=C(NC1CCCc2ccccc21)c1ccccc1OC(F)F (stereo not given)	-4	0	0	-6	-11
O=C(CSc1n[nH]c(-c2ccccc2)n1)NC(=O)NCc1ccco1	nt	nt	-1	-4	88*
c1cn2cc(-c3ccc4c(c3)OCO4)nc2s1	-11	-3	-1	3	68*
COc1cccc(-n2c(CNC(=O)OC(C)(C)C)n[nH]c2=S)c1	6	-1	-1	4	84*
O=c1nc2n(c3ccccc13)Cc1ccccc1-2	nt	nt	nt	1	6
